Measurements published in ChEMBL document CHEMBL3120083, “Discovery of N-[4-[6-tert-butyl-5-methoxy-8-(6-methoxy-2-oxo-1H-pyridin-3-yl)-3-quinolyl]phenyl]methanesulfonamide (RG7109), a potent inhibitor of the hepatitis C virus NS5B polymerase” (J Med Chem, 2014).
pEC50: −log10 of the molar value. Values after ≈ are worked out from the molar mass of the structure shown. Values belong to the compound of their own block, whether it stands above or below them.

Assays:
Hepatitis C virus [1] = experiment: Antiviral activity against Hepatitis C virus genotype 1b Con1 infected in human 2209-23 cells after 72 hrs by luciferase reporter gene assay; assay type: functional, organism-based, Hepacivirus hominis; settings: isolate Con1, 2209-23, 72 h
Summary of the method: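 Stable GT-1b Con1 subgenomic replicon cell line expressing a renilla luciferase reporter, used as the readout of inhibition. EC50 from luciferase signal, n 2.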

Hepatitis C virus [2] = experiment: Antiviral activity against Hepatitis C virus genotype 1a H77 infected in human 2209-23 cells after 72 hrs by luciferase reporter gene assay; assay type: functional, organism-based, Hepacivirus hominis; settings: genotype 1a H77, 2209-23, 72 h
Hepatitis C virus [3] = experiment: Antiviral activity against Hepatitis C virus genotype 1b clinical isolate RO-10 expressing NS5B assessed as inhibition of viral replication after 4 days by luciferase reporter gene assay; assay type: functional, organism-based, Hepacivirus hominis; settings: genotype 1b clinical isolate RO-10, 96 h
[4] = Volume of distribution at steady state in Wistar/Han rat at 2.6 mg/kg, iv; assay type: ADME, organism-based; set-up: dose 2.6 mg/kg, route intravenous; settings: in vivo, read-out: Vdss
Summary of the method: (§1)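 Single IV bolus by tail vein or jugular cannula in 2% dimethyl acetamide/20% PEG400/23.4% HPBCD, n = 3. EDTA blood taken at typically 0.08, 0.25, 0.5, 1, 2, 4, 6, 8 and 24 h. Plasma assayed by LC/MS/MS after acetonitrile protein precipitation; clearance, Vdss and t1/2 derived from the plasma data.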

[5] = Half life in Beagle dog at 0.86 mg/kg, iv; assay type: ADME, organism-based, Canis lupus familiaris; set-up: dose 0.86 mg/kg, route intravenous; settings: in vivo; summary of the method: as §1
Hepatitis C virus [6] = experiment: Antiviral activity against Hepatitis C virus genotype 1a clinical isolate RO-38 expressing NS5B assessed as inhibition of viral replication after 4 days by luciferase reporter gene assay; assay type: functional, organism-based, Hepacivirus hominis; settings: genotype 1a clinical isolate RO-38, 96 h
[7] = Oral bioavailability in Wistar/Han rat at 30 mg/kg of amorphus MBP compound; assay type: ADME, organism-based; settings: in vivo
Summary of the method: (§2)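 Single oral dose by gavage in 2% Klucel LF in water (the amorphous MBP was made by solvent-controlled co-precipitation with Eudragit L100-55 from DMA into chilled pH 3.0 dilute HCl), n = 3. EDTA blood typically sampled at 0.25, 0.5, 1, 2, 4, 6, 8 and 24 h. Plasma levels by LC/MS/MS after acetonitrile protein precipitation.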

Hepatitis C virus [8] = experiment: Antiviral activity against Hepatitis C virus genotype 1b clinical isolate RO-4 expressing NS5B assessed as inhibition of viral replication after 4 days by luciferase reporter gene assay; assay type: functional, organism-based, Hepacivirus hominis; settings: genotype 1b clinical isolate RO-4, 96 h
Hepatitis C virus [9] = experiment: Antiviral activity against Hepatitis C virus genotype 1a clinical isolate RO-18 expressing NS5B assessed as inhibition of viral replication after 4 days by luciferase reporter gene assay; assay type: functional, organism-based, Hepacivirus hominis; settings: genotype 1a clinical isolate RO-18, 96 h
[10] = Cmax in Wistar/Han rat at 30 mg/kg, po of amorphus MBP compound; assay type: ADME, organism-based; set-up: dose 30 mg/kg, route oral; settings: in vivo; summary of the method: as §2
[11] = Clearance in Wistar/Han rat at 2.6 mg/kg, iv; assay type: ADME, organism-based; set-up: dose 2.6 mg/kg, route intravenous; settings: in vivo; summary of the method: as §1
Hepatitis C virus [12] = experiment: Antiviral activity against Hepatitis C virus genotype 1b clinical isolate RO-1 expressing NS5B assessed as inhibition of viral replication after 4 days by luciferase reporter gene assay; assay type: functional, organism-based, Hepacivirus hominis; settings: genotype 1b clinical isolate RO-1, 96 h
Hepatitis C virus [13] = experiment: Antiviral activity against Hepatitis C virus genotype 1a clinical isolate RO-28 expressing NS5B assessed as inhibition of viral replication after 4 days by luciferase reporter gene assay; assay type: functional, organism-based, Hepacivirus hominis; settings: genotype 1a clinical isolate RO-28, 96 h
Hepatitis C virus [14] = experiment: Antiviral activity against Hepatitis C virus genotype 1b clinical isolate RO-7 expressing NS5B assessed as inhibition of viral replication after 4 days by luciferase reporter gene assay; assay type: functional, organism-based, Hepacivirus hominis; settings: genotype 1b clinical isolate RO-7, 96 h
Hepatitis C virus [15] = experiment: Antiviral activity against Hepatitis C virus genotype 1b clinical isolate RO-9 expressing NS5B assessed as inhibition of viral replication after 4 days by luciferase reporter gene assay; assay type: functional, organism-based, Hepacivirus hominis; settings: genotype 1b clinical isolate RO-9, 96 h
[16] = Cmax in Beagle dog at 30 mg/kg, po of amorphus MBP compound; assay type: ADME, organism-based, Canis lupus familiaris; set-up: dose 30 mg/kg, route oral; settings: in vivo; summary of the method: as §2
Hepatitis C virus [17] = experiment: Antiviral activity against Hepatitis C virus genotype 1b Con1 infected in human 2209-23 cells after 72 hrs by luciferase reporter gene assay in presence of 40% human serum; assay type: functional, organism-based, Hepacivirus hominis; settings: isolate Con1, 2209-23, 72 h
[18] = Clearance in Beagle dog at 0.86 mg/kg, iv; assay type: ADME, organism-based, Canis lupus familiaris; set-up: dose 0.86 mg/kg, route intravenous; settings: in vivo; summary of the method: as §1
Hepatitis C virus [19] = experiment: Antiviral activity against Hepatitis C virus genotype 1a clinical isolate RO-33 expressing NS5B assessed as inhibition of viral replication after 4 days by luciferase reporter gene assay; assay type: functional, organism-based, Hepacivirus hominis; settings: genotype 1a clinical isolate RO-33, 96 h
Hepatitis C virus [20] = experiment: Antiviral activity against Hepatitis C virus genotype 1a clinical isolate RO-34 expressing NS5B assessed as inhibition of viral replication after 4 days by luciferase reporter gene assay; assay type: functional, organism-based, Hepacivirus hominis; settings: genotype 1a clinical isolate RO-34, 96 h
Hepatitis C virus [21] = experiment: Antiviral activity against Hepatitis C virus genotype 1b clinical isolate RO-8 expressing NS5B assessed as inhibition of viral replication after 4 days by luciferase reporter gene assay; assay type: functional, organism-based, Hepacivirus hominis; settings: genotype 1b clinical isolate RO-8, 96 h
[22] = Thermodynamic solubility of the compound; assay type: physicochemical; settings: read-out: Therm_solubility
[23] = Half life in Wistar/Han rat at 2.6 mg/kg, iv; assay type: ADME, organism-based; set-up: dose 2.6 mg/kg, route intravenous; settings: in vivo; summary of the method: as §1
[24] = Oral bioavailability in Beagle dog at 30 mg/kg of amorphus MBP compound; assay type: ADME, organism-based, Canis lupus familiaris; settings: in vivo; summary of the method: as §2
[25] = Volume of distribution at steady state in Beagle dog at 0.86 mg/kg, iv; assay type: ADME, organism-based, Canis lupus familiaris; set-up: dose 0.86 mg/kg, route intravenous; settings: in vivo, read-out: Vdss; summary of the method: as §1
Hepatitis C virus [26] = experiment: Antiviral activity against Hepatitis C virus genotype 1a clinical isolate RO-35 expressing NS5B assessed as inhibition of viral replication after 4 days by luciferase reporter gene assay; assay type: functional, organism-based, Hepacivirus hominis; settings: genotype 1a clinical isolate RO-35, 96 h
[27] = Drug uptake in Wistar/Han rat at 30 mg/kg, po of amorphus MBP compound measured at 8 hrs; assay type: ADME, organism-based; set-up: dose 30 mg/kg, route oral; settings: in vivo, read-out: Drug uptake; summary of the method: as §2
[28] = AUC (0 to infinity) in Wistar/Han rat at 30 mg/kg, po of amorphus MBP compound; assay type: ADME, organism-based; set-up: time infinity, dose 30 mg/kg, route oral; settings: plasma; summary of the method: as §2
Hepatitis C virus [29] = experiment: Antiviral activity against Hepatitis C virus genotype 1a clinical isolate RO-41 expressing NS5B assessed as inhibition of viral replication after 4 days by luciferase reporter gene assay; assay type: functional, organism-based, Hepacivirus hominis; settings: genotype 1a clinical isolate RO-41, 96 h
[30] = Drug uptake in Beagle dog at 30 mg/kg, po of amorphus MBP compound measured at 8 hrs; assay type: ADME, organism-based, Canis lupus familiaris; set-up: dose 30 mg/kg, route oral; settings: in vivo, read-out: Drug uptake; summary of the method: as §2
[31] = AUC (0 to infinity) in Beagle dog at 30 mg/kg, po of amorphus MBP compound; assay type: ADME, organism-based, Canis lupus familiaris; set-up: time infinity, dose 30 mg/kg, route oral; settings: plasma; summary of the method: as §2
Hepatitis C virus [32] = experiment: Antiviral activity against Hepatitis C virus genotype 1b Con1 expressing NS5B assessed as inhibition of viral replication after 4 days by luciferase reporter gene assay; assay type: functional, organism-based, Hepacivirus hominis; settings: isolate Con1, 96 h
Hepatitis C virus [33] = experiment: Antiviral activity against Hepatitis C virus genotype 1b clinical isolate RO-2 expressing NS5B assessed as inhibition of viral replication after 4 days by luciferase reporter gene assay; assay type: functional, organism-based, Hepacivirus hominis; settings: genotype 1b clinical isolate RO-2, 96 h
Hepatitis C virus [34] = experiment: Antiviral activity against Hepatitis C virus genotype 1b clinical isolate RO-3 expressing NS5B assessed as inhibition of viral replication after 4 days by luciferase reporter gene assay; assay type: functional, organism-based, Hepacivirus hominis; settings: genotype 1b clinical isolate RO-3, 96 h
Hepatitis C virus [35] = experiment: Antiviral activity against Hepatitis C virus genotype 1a H77 expressing NS5B assessed as inhibition of viral replication after 4 days by luciferase reporter gene assay; assay type: functional, organism-based, Hepacivirus hominis; settings: genotype 1a H77, 96 h
Hepatitis C virus [36] = experiment: Antiviral activity against Hepatitis C virus genotype 1a H77 infected in human 2209-23 cells after 72 hrs by luciferase reporter gene assay in presence of 40% human serum; assay type: functional, organism-based, Hepacivirus hominis; settings: genotype 1a H77, 2209-23, 72 h
Hepatitis C virus [37] = experiment: Ratio of EC50 for Hepatitis C virus genotype 1a H77 in presence of human serum to EC50 for Hepatitis C virus genotype 1a H77; assay type: functional, Hepacivirus hominis
Hepatitis C virus [38] = experiment: Ratio of EC50 for Hepatitis C virus genotype 1b Con1 in presence of human serum to EC50 for Hepatitis C virus genotype 1b Con1; assay type: functional, Hepacivirus hominis, isolate Con1
[39] = Ratio of EC50 for Hepatitis C virus genotype 1a H77 to EC50 for Hepatitis C virus genotype 1b Con1; assay type: functional

Structure (SMILES): COc1c(C(C)(C)C)cc(-c2ccc(C)[nH]c2=O)c2ncc(-c3ccc(NS(C)(=O)=O)cc3)cc12
pEC50 (Hepatitis C virus [1]): 8.70 | pEC50 (Hepatitis C virus [2]): 8.38

Structure (SMILES): COc1ccc(-c2cc(C(C)(C)C)c(OC)c3cc(-c4ccc(NS(C)(=O)=O)cc4)cnc23)c(=O)[nH]1
pEC50 (Hepatitis C virus [3]): 9.47 | Vd [4]: 2.2 L/kg | half-life [5]: 4.3 h | pEC50 (Hepatitis C virus [6]): 8.37 | bioavailability [7]: 26% | pEC50 (Hepatitis C virus [1]): 9.00 | pEC50 (Hepatitis C virus [8]): 9.96 | pEC50 (Hepatitis C virus [9]): 9.40 | Cmax [10]: 2100 ng/mL | clearance [11]: 11.4 mL/min/kg | pEC50 (Hepatitis C virus [12]): 9.96 | pEC50 (Hepatitis C virus [13]): 9.05 | pEC50 (Hepatitis C virus [14]): 9.66 | pEC50 (Hepatitis C virus [15]): 9.47 | Cmax [16]: 1500 ng/mL | pEC50 (Hepatitis C virus [17]): 8.42 | EC90 (Hepatitis C virus [17]): 19 nM | clearance [18]: 7.5 mL/min/kg | pEC50 (Hepatitis C virus [19]): 9.22 | pEC50 (Hepatitis C virus [20]): 9.30 | pEC50 (Hepatitis C virus [21]): 9.48 | solubility thermodynamic [22]: < 1 µg/mL | half-life [23]: 4.3 h | bioavailability [24]: 31% | Vd [25]: 2.8 L/kg | pEC50 (Hepatitis C virus [26]): 9.52 | concentration at 8 h [27]: 620 ng/mL | AUC(0-inf) [28]: 13800 ng·h/mL | pEC50 (Hepatitis C virus [29]): 9.22 | concentration at 8 h [30]: 990 ng/mL | AUC(0-inf) [31]: 23700 ng·h/mL | pEC50 (Hepatitis C virus [32]): 9.49 | pEC50 (Hepatitis C virus [33]): 9.72 | pEC50 (Hepatitis C virus [34]): 9.37 | pEC50 (Hepatitis C virus [35]): 9.52 | pEC50 (Hepatitis C virus [36]): 8.00 | EC90 (Hepatitis C virus [36]): 63 nM

Structure (SMILES): COc1c(C(C)(C)C)cc(N2CCCNC2=O)c2ncc(-c3ccc(NS(C)(=O)=O)cc3)cc12
pEC50 (Hepatitis C virus [1]): 7.70 | pEC50 (Hepatitis C virus [2]): 7.19

Structure (SMILES): COc1c(C(C)(C)C)cc(-c2ccc(C)[nH]c2=O)c2ncc(CCCCNS(C)(=O)=O)cc12
solubility thermodynamic [22]: 168 µg/mL (≈ 356 µM) | pEC50 (Hepatitis C virus [2]): < 6.00

Second part, led by results:

pEC50 (Hepatitis C virus [1]): 8.49 | pEC50 (Hepatitis C virus [17]): 8.46 | EC90 (Hepatitis C virus [17]): 20 nM | pEC50 (Hepatitis C virus [2]): 8.34 | pEC50 (Hepatitis C virus [36]): 8.00 | EC90 (Hepatitis C virus [36]): 48 nM
Structure (SMILES): COc1c(C(C)(C)C)cc(N2CCC(=O)NC2=O)c2ncc(-c3ccc(NS(C)(=O)=O)cc3)cc12
Ratio EC50 (Hepatitis C virus [37]): 1.7 | Ratio EC50 (Hepatitis C virus [38]): 1.7 | Ratio EC50 [39]: 1.4

pEC50 (Hepatitis C virus [1]): 8.82 | pEC50 (Hepatitis C virus [2]): 8.52
Structure (SMILES): COc1c(C(C)(C)C)cc(-c2cn(C)c(=O)[nH]c2=O)c2ncc(-c3ccc(NS(C)(=O)=O)cc3)cc12
